Six compounds from ChEMBL document CHEMBL1128288, “7-Azetidinylquinolones as antibacterial agents. 3. Synthesis, properties and structure-activity relationships of the stereoisomers containing a 7-(3-amino-2-methyl-1-azetidinyl) moiety” (J Med Chem, 1995) can be followed below.

Values after ≈ are worked out from the molar mass of the structure shown.

The nature of data set [1]: Solubility at pH 7.4 buffer. Type of data set: physicochemical. The gist of the method: (§1)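 Excess solid was shaken 24 h at 25 °C in water or in 0.05 M phosphate buffer pH 7.4, then filtered (0.22 µm) with the first portion discarded. The filtrate was diluted with 0.1 N HCl or NaOH and measured spectrophotometrically at the compound's absorbance maximum.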
Data set [2] in a line: Solubility in water was determined at 25 degrees Centigrade. The class given is physicochemical. The gist of the method: as §1
The test system of data set [3] is Bacillus cereus. The data set is described as follows: In vitro antibacterial activity measured as minimum inhibitory concentration was evaluated on Bacillus cereus ATCC 11778 (Bc). Type of data set: functional. An outline of the steps:
(§2)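 Serial 2-fold agar dilution in Mueller Hinton medium, run side by side with reference quinolones. Inoculum 10^5 cfu/mL; compound range 0.007–16 µg/mL.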

Data set [4] relates to Bacillus subtilis. The data set is described as follows: In vitro antibacterial activity measured as minimum inhibitory concentration was evaluated on Bacillus subtilis ATCC 6633(Bs). The class given is functional. An outline of the steps: as §2
For data set [5], the system named is Enterobacter cloacae. The data set is described as follows: In vitro antibacterial activity measured as minimum inhibitory concentration, was evaluated on Enterobacter cloacae ATCC 23355 (Ecl). Type of data set: functional.
Data set [6] relates to Klebsiella pneumoniae. The data set is described as follows: In vitro antibacterial activity measured as minimum inhibitory concentration was evaluated on klebsiella pneumoniae ATCC 10031 (Kp). The class given is functional. The gist of the method:
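Serial 2-fold agar dilution in Mueller Hinton medium, run side by side with reference quinolones.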

The test system of data set [7] is Proteus vulgaris. The data set is described as follows: In vitro antibacterial activity measured as minimum inhibitory concentration was evaluated on proteus vulgaris ATCC 8427 (Pv). The class given is functional. The gist of the method: as §2
Data set [8] deals with Pseudomonas aeruginosa. The data set is described as follows: In vitro antibacterial activity measured as minimum inhibitory concentration was evaluated on Pseudomonas aeruginosa ATCC 10145 (Pa). The class given is functional. The gist of the method:
as §2

In data set [9] the test system is Staphylococcus aureus. Briefly: In vitro antibacterial activity measured as minimum inhibitory concentration was evaluated on Staphylococcus aureus ATCC 25178 (Sa). The class given is functional. An outline of the steps: as §2
Data set [10] concerns Staphylococcus epidermidis. The data set is described as follows: In vitro antibacterial activity measured as minimum inhibitory concentration was evaluated on Staphylococcus epidermidis ATCC 155-1 (Se). The class given is functional. An outline of the steps:
as §2

In data set [11] the test system is Enterococcus faecalis. The data set is described as follows: In vitro antibacterial activity measured as minimum inhibitory concentration was evaluated on Streptococcus faecalis ATCC 10541 (Sf). The class given is functional. The gist of the method:
as §2

Data set [12] relates to Escherichia coli. Briefly: In vitro antibacterial activity measured as minimum inhibitory concentration, was evaluated on Escherichia coli ATCC 23559(Ec). The class given is functional. An outline of the steps:
as §2

For data set [13], the system named is Morganella morganii. Briefly: In vitro antibacterial activity measured as minimum inhibitory concentration was evaluated on morganella morganii ATCC 8019 (Mm). The class given is functional. An outline of the steps:
as §2

For data set [14] the following is noted: mouse, in vivo, po, 50 mg/kg.
Data set [15] concerns Pseudomonas aeruginosa. Briefly: In vivo efficacy as ED50 against Pseudomonas aeruginosa HS-116 by oral administration in mice. Type of data set: functional. An outline of the steps:
(§3)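 Mice, 4 groups of 10, infected intraperitoneally with slightly more than the LD100 of the organism. A single oral dose was given immediately after infection, with four doses (one per group) chosen from in vitro activity. Survival was scored after one week. ED50 (total dose, mg/kg, protecting 50%) was interpolated among group survival rates.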

Data set [16] has as its system Staphylococcus aureus. The data set is described as follows: In vivo efficacy as ED50 against Staphylococcus aureus HS-93 by oral administration in mice. The class given is functional. The following applies: Staphylococcus aureus, po; read-out: ED50. An outline of the steps:
as §3

Data set [17] has as its system Escherichia coli. The data set is described as follows: In vivo efficacy as ED50 against Escherichia coli HM-42 by oral administration in mice. Type of data set: functional. An outline of the steps:
as §3

[18] abbreviates: Bacillus cereus, ATCC 11778, read-out: MIC.
Where [19] appears, read: Bacillus subtilis, ATCC 6633, read-out: MIC.
The mark [20] stands for this setting: Enterobacter cloacae, ATCC 23355, read-out: MIC.
The mark [21] stands for this setting: Klebsiella pneumoniae, ATCC 10031, read-out: MIC.
Where [22] appears, read: Proteus vulgaris, ATCC 8427, read-out: MIC.
The mark [23] stands for this setting: Pseudomonas aeruginosa, ATCC 10145, read-out: MIC.
The mark [24] stands for this setting: Staphylococcus aureus, ATCC 25178, read-out: MIC.
[25] abbreviates: Staphylococcus epidermidis, ATCC 155-1, read-out: MIC.
The mark [26] stands for this setting: Enterococcus faecalis, ATCC 10541, read-out: MIC.
Setting [27] is: Escherichia coli, ATCC 23559, read-out: MIC.
The mark [28] stands for this setting: Morganella morganii, ATCC 8019, read-out: MIC.

What is called solubility is the concentration that dissolves in the medium under given conditions. By MIC is commonly meant the smallest concentration in the dilution series that meets the test's criterion for growth inhibition. In general, AUC refers to the area under the concentration-time curve, a measure of exposure. With `C[C@@H](N)C(=O)N[C@@H]1CN(c2nc3c(cc2F)c(=O)c(C(=O)O)cn3C2CC2)[C@H]1C`, the results for the solubility in [1] and in [2] were 386 µg/mL (≈ 957 µM) and 495 µg/mL (≈ 1230 µM), respectively. Further, the MIC stood at 0.5 µg/mL (≈ 1.24 µM) in data set [3] (setting [18]); 0.12 µg/mL (≈ 0.297 µM) in data set [4] (setting [19]); 0.25 µg/mL (≈ 0.62 µM) in data set [5] (setting [20]); 0.5 µg/mL (≈ 1.24 µM) in [6] (setting [21]); 2 µg/mL (≈ 4.96 µM) in [7] (setting [22]); 8 µg/mL (≈ 19.8 µM) in [8] (setting [23]). For the same compound, the minimum inhibitory concentration (MIC) is 0.25 µg/mL (≈ 0.62 µM) in data set [9] (setting [24]); 1 µg/mL (≈ 2.48 µM) in data set [10] (setting [25]); 1 µg/mL (≈ 2.48 µM) in data set [11] (setting [26]); 0.25 µg/mL (≈ 0.62 µM) in data set [12] (setting [27]); 2 µg/mL (≈ 4.96 µM) in [13] (setting [28]). In addition, the AUC in data set [14] turned out to be 400 ng·h/mL.

Turning to `C[C@H](N)C(=O)N[C@@H](C)C(=O)N[C@@H]1CN(c2nc3c(cc2F)c(=O)c(C(=O)O)cn3C2CC2)[C@H]1C`, the solubility in [1] and in [2] was > 500 µg/mL each time. Moreover, the MIC in data set [3] (setting [18]) stood at 16 µg/mL (≈ 33.7 µM); in data set [4] (setting [19]), 1 µg/mL (≈ 2.11 µM); in data set [5] (setting [20]) it was 2 µg/mL (≈ 4.22 µM); in data set [6] (setting [21]), 8 µg/mL (≈ 16.9 µM); in data set [7] (setting [22]) it was 8 µg/mL (≈ 16.9 µM); in [8] (setting [23]) it was 16 µg/mL (≈ 33.7 µM). The minimal inhibitory concentration (MIC) in data set [9] (setting [24]) came out at 4 µg/mL (≈ 8.43 µM); in [10] (setting [25]), 8 µg/mL (≈ 16.9 µM); in data set [11] (setting [26]), 16 µg/mL (≈ 33.7 µM); in [12] (setting [27]), 2 µg/mL (≈ 4.22 µM); in [13] (setting [28]) it was 4 µg/mL (≈ 8.43 µM). In data set [14], this compound gave an AUC of 19200 ng·h/mL.

Regarding `CCC[C@H](N)C(=O)N[C@@H]1CN(c2cc3c(cc2F)c(=O)c(C(=O)O)cn3-c2ccc(F)cc2F)[C@H]1C`, the solubility in data set [1] and in data set [2] was > 500 µg/mL in each case. Further, the minimal inhibitory concentration (MIC) in data set [3] (setting [18]) worked out at 0.5 µg/mL (≈ 0.995 µM); in data set [4] (setting [19]), 0.25 µg/mL (≈ 0.498 µM); in data set [5] (setting [20]), 1 µg/mL (≈ 1.99 µM); in data set [6] (setting [21]) it was 0.25 µg/mL (≈ 0.498 µM); in [7] (setting [22]), 8 µg/mL (≈ 15.9 µM); in data set [8] (setting [23]) it was 16 µg/mL (≈ 31.8 µM). Further, the minimum inhibitory concentration (MIC) in data set [9] (setting [24]) is 0.5 µg/mL (≈ 0.995 µM); in data set [10] (setting [25]), 0.5 µg/mL (≈ 0.995 µM); in [11] (setting [26]) it was 4 µg/mL (≈ 7.96 µM); in data set [12] (setting [27]), 0.5 µg/mL (≈ 0.995 µM); in [13] (setting [28]) it was 4 µg/mL (≈ 7.96 µM).

One may read the ED50 as the dose that gives a 50% effect, or the effect in half of the subjects. On to `C[C@H]1[C@H](N)CN1c1cc2c(cc1F)c(=O)c(C(=O)O)cn2-c1ccc(F)cc1F` (single isomer, unassigned) [CETEFLOXACIN], for which the solubility in [1] amounted to 5.9 µg/mL (≈ 14.6 µM); in [2], 8 µg/mL (≈ 19.8 µM). Moreover, the MIC stood at 0.06 µg/mL (≈ 0.149 µM) in [4] (setting [19]), 0.06 µg/mL (≈ 0.149 µM) in [6] (setting [21]), 1 µg/mL (≈ 2.48 µM) in data set [8] (setting [23]) and 0.06 µg/mL (≈ 0.149 µM) in [12] (setting [27]). Moreover, the ED50 in [15] (Pseudomonas aeruginosa, po, read-out: ED50) was found to be 64 mg/kg; in data set [16], 7 mg/kg; in [17] (Escherichia coli, po, read-out: ED50), 4 mg/kg. Besides, the AUC in data set [14] amounted to 28400 ng·h/mL.

As to `C[C@H](N)C(=O)N[C@@H]1CN(c2cc3c(cc2F)c(=O)c(C(=O)O)cn3-c2ccc(F)cc2F)[C@H]1C`, the solubility in data set [1] and in data set [2] was > 500 µg/mL in each case. The MIC in [3] (setting [18]) came to 1 µg/mL (≈ 2.11 µM); in data set [4] (setting [19]) it was 0.5 µg/mL (≈ 1.05 µM); in data set [5] (setting [20]), 2 µg/mL (≈ 4.22 µM); in data set [6] (setting [21]), 2 µg/mL (≈ 4.22 µM); in data set [7] (setting [22]) it was 16 µg/mL (≈ 33.7 µM); in data set [8] (setting [23]), 8 µg/mL (≈ 16.9 µM). The MIC worked out at 1 µg/mL (≈ 2.11 µM) in data set [9] (setting [24]); 16 µg/mL (≈ 33.7 µM) in [10] (setting [25]); 8 µg/mL (≈ 16.9 µM) in [11] (setting [26]); 1 µg/mL (≈ 2.11 µM) in [12] (setting [27]); 4 µg/mL (≈ 8.43 µM) in data set [13] (setting [28]).

For the compound `C[C@@H]1[C@@H](N)CN1c1c(F)cc2c(=O)c(C(=O)O)cn(C3CC3)c2c1F` (stereo in doubt; 22b), the MIC amounted to 0.5 µg/mL (≈ 1.43 µM) in data set [3]; 0.12 µg/mL (≈ 0.344 µM) in data set [4]; 0.25 µg/mL (≈ 0.716 µM) in data set [5]; 0.12 µg/mL (≈ 0.344 µM) in data set [6]; 0.5 µg/mL (≈ 1.43 µM) in data set [7]; 4 µg/mL (≈ 11.5 µM) in data set [8]. The MIC was 0.25 µg/mL (≈ 0.716 µM) in [9]; 0.25 µg/mL (≈ 0.716 µM) in data set [10]; 2 µg/mL (≈ 5.73 µM) in [11]; 0.25 µg/mL (≈ 0.716 µM) in data set [12]; 0.25 µg/mL (≈ 0.716 µM) in data set [13]. Moreover, the median effective dose (ED50) came out at 65 mg/kg in data set [15], 12.2 mg/kg in data set [16] and 10.2 mg/kg in data set [17]. In addition, the AUC in data set [14] stood at 13600 ng·h/mL.
